# Test results published in PMC4687050 (Nature chemical biology, 2014).
# Entries after “also recorded” stand apart in the source; their conditions may differ.
# What was measured:
# [1] = tested on: ERK1/2; assay: Bio-layer interferometry binding kinetics; parameters: species or system human; details: BLI, 25 °C
# Summary of the method: (§1)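 Kinetics by bio-layer interferometry at 25 °C in 20 mM HEPES pH 7.5, 150 mM NaCl, 0.5 mM TCEP. Biotinylated kinases were captured on streptavidin biosensors. Association and dissociation phases ran 600 s each over several compound concentrations. Controls were protein-coated sensors without compound and uncoated sensors with compound. Data were double-referenced and fitted for binding constants.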
# [2] = tested on: MDA-MB-231 cells (pERK, pRSK1, pETS1); assay: ERK signalling after inhibitor wash-out, Western blotting; assay type: cell-based, human; details: 500 nM for 4 hours
# Summary of the method: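 MDA-MB-231 cells in DMEM/10% FBS with penicillin/streptomycin were treated with ERK inhibitor for 4 h, washed twice in PBS and released into fresh medium for 0.5, 1 and 2 h. Cells were trypsinised and lysed in SDS loading buffer with sonication. Equal protein was immunoblotted for pERK, pRSK and pETS1, with total ERK1/2, GAPDH or α-tubulin as loading controls. Band intensities were normalised to DMSO-treated cells.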
# [3] = tested on: ERK2 mutants; assay: Bio-layer interferometry binding kinetics on ERK2 mutants; parameters: species or system human
# [4] = tested on: V-C8 cells; assay: Cell viability of BRCA2-deficient versus BRCA2-complemented cells; assay type: cell-based, hamster; details: three-day exposure
# Summary of the method: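 They were exposed to test compound for three days over a concentration range, then incubated 2 h in resazurin-containing medium; fluorescence was read at 590 nm.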
# [5] = tested on: HEK293T cells lacking RAD51; assay: Cell viability of RAD51 siRNA-depleted cells; assay type: cell-based, human; details: six-day exposure
# Summary of the method: (§2)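 HEK293T cells were reverse-transfected with 40 nM siRNA per plate (Dharmafect 1), with GFP siRNA as control, then reseeded after overnight incubation. They were transfected again on day 3. For the RAD51 arm, knockdown was verified by Western blot at 12 h and day 6, with six-day compound exposure. Cells were grown in DMEM/10% FBS; viability was read by resazurin incubation for 2 h, fluorescence at 590 nm.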
# [6] = tested on: HEK293T cells; assay: Cell survival of BRCA2 siRNA knock-down cells; assay type: cell-based, human
# Summary of the method: as §2
# [7] = molecular target: T1, ERK1 (Homo sapiens, UniProt P27361); assay: Enzymatic IC50 assay; assay type: biochemical
# [8] = molecular target: Cdc2-like kinase 2 (CLK2) (Homo sapiens, UniProt P49760); assay: Enzymatic IC50 assay; assay type: biochemical
# [9] = molecular target: CSNK2A2 (Homo sapiens, UniProt P19784); assay: Enzymatic IC50 assay; assay type: biochemical
# [10] = molecular target: JNK3 (Homo sapiens, UniProt P53779); assay: Enzymatic IC50 assay; assay type: biochemical
# [11] = molecular target: T1, ERK1; assay: Isothermal titration calorimetry; assay type: binding; details: ITC
# [12] = molecular target: ERK2 (Homo sapiens, UniProt P28482); assay: Isothermal titration calorimetry; assay type: binding; details: ITC
# [13] = tested on: CLK1, CLK2, JNK2, CSNK2A1/A2, DRAK1 and TTK; assay: Bio-layer interferometry binding kinetics on off-targets; parameters: species or system human; details: BLI, 25 °C
# Summary of the method: as §1
# [14] = tested on: MDA-MB 231 cells; assay: Growth of cells with doxycycline-induced BRCA2 shRNA depletion; assay type: cell-based, human
# Summary of the method: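 MDA-MB-231 cells carrying a doxycycline-inducible BRCA2 shRNA were seeded at 2500 cells/well in DMEM/10% FBS with penicillin/streptomycin and treated with ERK inhibitors over a concentration range. Cell number was read after 2 h in resazurin-containing medium, by fluorescence at 590 nm.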
# T1 sequence (P27361 whole entry): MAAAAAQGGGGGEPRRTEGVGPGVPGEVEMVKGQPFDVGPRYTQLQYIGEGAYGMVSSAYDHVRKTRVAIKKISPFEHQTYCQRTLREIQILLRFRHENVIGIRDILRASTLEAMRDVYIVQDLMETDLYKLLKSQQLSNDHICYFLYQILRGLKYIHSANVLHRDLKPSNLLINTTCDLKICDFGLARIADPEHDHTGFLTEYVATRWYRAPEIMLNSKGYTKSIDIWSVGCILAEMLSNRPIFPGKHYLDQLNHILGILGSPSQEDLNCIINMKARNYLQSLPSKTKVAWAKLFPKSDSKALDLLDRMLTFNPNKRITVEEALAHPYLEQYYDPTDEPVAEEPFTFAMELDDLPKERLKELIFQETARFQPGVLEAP
# CSNK2A2, sequence (P19784 whole entry): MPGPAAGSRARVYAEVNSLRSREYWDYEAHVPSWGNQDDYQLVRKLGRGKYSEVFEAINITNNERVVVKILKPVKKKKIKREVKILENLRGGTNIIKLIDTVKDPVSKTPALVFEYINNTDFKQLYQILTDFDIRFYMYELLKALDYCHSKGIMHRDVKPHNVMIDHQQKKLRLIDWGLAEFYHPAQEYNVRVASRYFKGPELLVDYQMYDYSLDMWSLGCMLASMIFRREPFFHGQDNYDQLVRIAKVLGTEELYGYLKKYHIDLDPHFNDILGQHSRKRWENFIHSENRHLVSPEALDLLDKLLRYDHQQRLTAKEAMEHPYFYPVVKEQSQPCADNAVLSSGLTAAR
# JNK3, sequence (P53779 whole entry): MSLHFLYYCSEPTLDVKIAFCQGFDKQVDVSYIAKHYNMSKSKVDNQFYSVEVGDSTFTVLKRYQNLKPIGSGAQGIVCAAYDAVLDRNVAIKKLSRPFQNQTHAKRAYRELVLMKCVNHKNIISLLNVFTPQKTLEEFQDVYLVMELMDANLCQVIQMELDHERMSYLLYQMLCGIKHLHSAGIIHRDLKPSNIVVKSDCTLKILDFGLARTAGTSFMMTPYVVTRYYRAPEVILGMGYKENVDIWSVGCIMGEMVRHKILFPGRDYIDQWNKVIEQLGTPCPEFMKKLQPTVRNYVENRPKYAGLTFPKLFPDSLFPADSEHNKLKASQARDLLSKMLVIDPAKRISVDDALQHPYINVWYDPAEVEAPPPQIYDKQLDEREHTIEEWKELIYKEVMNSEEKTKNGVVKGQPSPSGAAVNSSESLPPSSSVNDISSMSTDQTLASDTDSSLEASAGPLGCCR
# Cdc2-like kinase 2 (CLK2), sequence (P49760 whole entry): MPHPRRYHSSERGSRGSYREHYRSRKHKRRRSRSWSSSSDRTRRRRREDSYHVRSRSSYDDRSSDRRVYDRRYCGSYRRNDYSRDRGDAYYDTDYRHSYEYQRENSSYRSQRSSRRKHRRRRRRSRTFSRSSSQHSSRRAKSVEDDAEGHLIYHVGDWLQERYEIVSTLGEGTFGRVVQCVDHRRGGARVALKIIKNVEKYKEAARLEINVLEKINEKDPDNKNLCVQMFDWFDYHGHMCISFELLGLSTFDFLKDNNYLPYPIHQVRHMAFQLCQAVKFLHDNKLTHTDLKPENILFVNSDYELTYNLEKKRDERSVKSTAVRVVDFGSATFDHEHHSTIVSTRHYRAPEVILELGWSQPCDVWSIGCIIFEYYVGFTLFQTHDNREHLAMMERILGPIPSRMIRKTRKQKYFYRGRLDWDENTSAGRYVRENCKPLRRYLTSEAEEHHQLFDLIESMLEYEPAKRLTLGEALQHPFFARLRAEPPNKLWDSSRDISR
# ERK2, sequence (P28482 whole entry): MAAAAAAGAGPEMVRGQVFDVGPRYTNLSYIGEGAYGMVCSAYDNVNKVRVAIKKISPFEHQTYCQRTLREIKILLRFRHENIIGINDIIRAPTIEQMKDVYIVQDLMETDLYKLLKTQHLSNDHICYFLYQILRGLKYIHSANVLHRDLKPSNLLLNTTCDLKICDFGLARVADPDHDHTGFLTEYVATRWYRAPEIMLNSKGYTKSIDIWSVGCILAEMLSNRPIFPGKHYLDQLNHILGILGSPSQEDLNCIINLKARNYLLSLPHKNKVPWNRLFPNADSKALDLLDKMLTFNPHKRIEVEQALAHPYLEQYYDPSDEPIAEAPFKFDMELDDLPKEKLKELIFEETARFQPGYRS
smiles,measurement,setting,value
Nc1[nH]nc2nnc(-c3c(-c4ccccc4)nn4ccccc34)cc12 [FR180204],binding kinetics (association and dissociation),[1],fast kinetic behaviours
same,pRSK1 inhibition,[2],not see a strong effect
Cc1cnc(Nc2ccc(F)cc2Cl)nc1-c1c[nH]c(C(=O)N[C@H](CO)c2cccc(Cl)c2)c1 [VTX-11e],binding kinetics (association and dissociation),[1],slow association and dissociation patterns
same,dissociation half-life,[1]; estimated,35 to 46 min
same,binding kinetics,"[3]; BLI, double mutants Y36Q/Y64K and Y36Q/Y64D",increase inhibitor off-rates further
same,binding kinetics,"[3]; BLI, single mutants Y36Q and Y64K",significantly reduced inhibitor off-rates
same,cell survival of BRCA2-deficient compared with BRCA2-complemented cells,[4],Significant differences in cell survival
same,cell killing of RAD51-depleted relative to control cells,[5],significant increase in cell killing
same,sensitization by BRCA2 knockdown,[6],sensitized
O=C(c1cc(Cc2n[nH]c(=O)c3ccccc23)ccc1F)N1CCN(C(=O)C2CC2)CC1 [olaparib],cell killing of RAD51-depleted relative to control cells,[5],specific elimination of RAD51-depleted cells
O=C(Nc1ccc2[nH]nc(-c3ccncc3)c2c1)[C@@H]1CCN(CC(=O)N2CCN(c3ccc(-c4ncccn4)cc3)CC2)C1 [SCH772984],IC50,[7],8.3 nM
same,IC50,[8],104 nM
same,IC50 in the enzymatic assay,[9],no activity
same,IC50,[10],632 nM
same,binding enthalpy change,[11],about −20 kcal/mol
same,binding enthalpy change,[12],about −20 kcal/mol
same,binding kinetics (association and dissociation),[1],slow binding kinetics
same,binding kinetics (association and dissociation),[13],fast association and dissociation rates
same,binding kinetics,[3]; listed as SCH771984,retained slow association and dissociation kinetics; also recorded: still showed slow binding kinetics
same,cell survival of BRCA2-deficient compared with BRCA2-complemented cells,[4],significant reduction in cell survival
same,sensitization by BRCA2 knockdown,[14],sensitized
same,sensitization by BRCA2 knockdown,[6],sensitized
"Nc1ncnc2c1c(I)cn2[C@@H]1O[C@H](CO)[C@@H](O)[C@H]1O [5-iTU, 5-iodotubercidin]",binding kinetics (association and dissociation),[1],fast kinetic behaviours
